Bioassay records from PubChem BioAssay.
RGS4 pot: RGS4 potentiators or activators, primary screen, cell-based, HEK293 M3R inducible RGS4, calcium flux; carbachol calcium flux Fluo4; active compounds read low; B-score at 10 µM; 310,000 tested, 0.92% active;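 active means B-score of the integrated calcium signal more than 4 SD below the library mean, with starting fluorescence not abnormally high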;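 further: negative B-score means reduced calcium response which marks RGS4 activation or potentiation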
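Material: M3R-expressing HEK293 line, RGS4 induced by doxycycline | Schedule: Overnight RGS4 induction, 30 min dye load 37 °C, 20 min compound RT | Measured by: Fluo4 fluorescence kinetic imaging of calcium | Read-out: Integrated calcium ratio converted to B score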
MrgX1 allo act: positive allosteric modulators of MrgX1, primary screen, HEK293 cells, Fluo-4 calcium flux; Mas-related G-protein coupled receptor member X1 (Homo sapiens), Q96LB2; FDSS; active compounds read high; B-score at 10 µM; 310,000 tested, 0.63% active;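 active means plate-corrected calcium response at least 3 library SD above typical, normal starting fluorescence, not activating the receptor alone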;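 further: compound read alongside a low EC10 to EC30 dose of BAM8-22 agonist; peak minus trough fluorescence over baseline measured at the second addition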
Target sequence (Q96LB2 whole entry, looked up): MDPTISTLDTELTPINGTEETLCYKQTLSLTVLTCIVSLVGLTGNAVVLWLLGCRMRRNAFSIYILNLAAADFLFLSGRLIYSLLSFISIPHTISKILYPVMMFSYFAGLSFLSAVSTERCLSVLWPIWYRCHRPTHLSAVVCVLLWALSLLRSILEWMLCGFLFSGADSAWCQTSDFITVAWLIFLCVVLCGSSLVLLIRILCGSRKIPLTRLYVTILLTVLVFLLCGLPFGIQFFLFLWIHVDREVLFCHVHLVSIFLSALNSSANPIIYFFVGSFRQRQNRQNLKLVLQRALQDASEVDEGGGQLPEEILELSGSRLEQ
MrgX1 agonist: agonists of human MrgX1 receptor, primary screen, HEK293 cells, Fluo-4 calcium flux; 310,000 tested, 0.44% active; AID 588627, 2011; Mas-related G-protein coupled receptor member X1 (Homo sapiens), Q96LB2; Fluo-4 calcium fluorescence, agonist mode; active compounds read high; B-score at 10 µM;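 active means calcium response B-score plate-corrected fluorescence ratio at least 3 library SD, with starting fluorescence B-score inside 5 SD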
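Material: HEK293 cells stably expressing human MrgX1 receptor | Quantity: 15,000 cells per well | Times: Cells plated overnight, dye loaded 0.5 h 37 °C, 0.5 h room temperature | Measured by: Kinetic Fluo-4 NW fluorescence of intracellular calcium | Control set: Positive and negative controls per plate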
RGS4 block: RGS4 inhibitors, primary screen, cell-based, HEK293 M3R inducible RGS4, calcium flux. Regulator of G-protein signaling 4 (Homo sapiens), P49798. Fluo-4 calcium flux; active compounds read high; triggered by carbachol at its EC20. B-score at 10 µM. 310,000 tested, 0.45% active;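 active means B-score, a plate-corrected calcium signal, over three deviations above library mean, with baseline fluorescence within five deviations of library mean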;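 further: RGS4 expression induced by doxycycline in cells with stable M3 receptor; B-score is computed from the integrated fluorescence ratio over baseline after carbachol; higher B-score means a larger calcium signal and so more RGS4 inhibition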
Target sequence (P49798 whole entry, looked up): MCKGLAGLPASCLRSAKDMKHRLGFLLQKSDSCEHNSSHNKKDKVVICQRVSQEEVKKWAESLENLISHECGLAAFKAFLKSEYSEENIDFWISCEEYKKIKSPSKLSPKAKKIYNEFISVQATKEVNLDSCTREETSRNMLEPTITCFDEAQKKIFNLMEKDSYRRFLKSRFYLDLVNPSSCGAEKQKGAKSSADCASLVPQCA
MrgX1 antag: antagonists of human MrgX1 receptor, primary screen, HEK293 cells, Fluo-4 calcium flux | Mas-related G-protein coupled receptor member X1 (Homo sapiens), Q96LB2 | BAM8-22 antagonism; active compounds read low | B-score at 10 µM | 310,000 tested, 1.3% active;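 active means calcium-response B-score plate-corrected more than 3 library SD below zero, starting fluorescence within 5 deviations, no agonist response on first addition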;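 further: peak minus trough fluorescence over baseline after final BAM8-22 challenge near maximal dose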
MrgX1 PAM conf: MrgX1 positive allosteric modulators, duplicate retest, confirmation, HEK293 cells, Fluo-4 calcium flux. shares compounds with MrgX1 allo act. Fluo-4 calcium fluorescence, FDSS. activation (ratio percentage), % at 10 µM. 1,200 tested, 13% active. AID 602413, 2012;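 active means ratio at least 3 SD above the weak peptide control, stable starting fluorescence, no direct agonism earlier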;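 further: compound followed by low BAM8-22 agonist challenge near EC20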
MrgX1 ant reconf: MrgX1 receptor antagonists, duplicate retest, confirmation, HEK293 cells, Fluo-4 calcium flux; AID 602420, 2012; BAM8-22 calcium flux; active compounds read low; 2,300 tested, 19% active; remaining BAM8-22 calcium response % of control (active compounds read low), % at 10 µM; shares compounds with MrgX1 antag;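 active means remaining agonist calcium response no higher than 100% minus 3 SD of agonist-only control wells, with starting fluorescence near control levels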;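 further: agonist BAM8-22 given at a near maximal EC90 to ECmax level; peak minus minimum fluorescence divided by baseline after agonist addition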
HEK293 Ca flux: nonspecific calcium signal in parental HEK293, confirmation, counter-screen for MrgX1 antagonist project, parental HEK293 cells, Fluo-4 calcium flux | fluorescence ratio F(max-min)/F0 at 10 µM | Fluo-4 calcium fluorescence, FDSS | 4,000 tested, 2% active | shares compounds with MrgX1 antag;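 active means duplicate-averaged calcium fluorescence ratio at least three times the standard deviation of buffer wells, a nonspecific response in parental cells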
HEK293 Ca counter: calcium response in parental HEK293 cells, primary screen, counter-screen for MrgX1 allosteric activator project, cell-based, Fluo-4 calcium flux, duplicate. shares compounds with MrgX1 antag. Fluo-4 fluorescence ratio; active compounds read high. fluorescence ratio F(max-min)/F0 at 10 µM. 4,000 tested, 0.4% active. AID 624114, 2012;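 active means calcium fluorescence ratio, averaged over duplicates, at least 3 SD of the buffer-well ratio, meaning a nonspecific response in receptor-free cells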;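 further: untransfected parental HEK293 lacking MrgX1 used as counterscreen for MrgX1 allosteric activators; fluorescence change taken during the second addition on a kinetic imager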
HEK293 Ca cntr2: calcium response in parental HEK293 cells, primary screen, counter-screen for MrgX1 agonist project, cell-based, Fluo-4 calcium flux, duplicate, agonist mode. Fluo-4 calcium fluorescence (FDSS); active compounds read high. shares compounds with MrgX1 antag. 4,000 tested, 8.7% active. fluorescence ratio F(max-min)/F0 at 10 µM. AID 624115, 2012;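 active means calcium fluorescence ratio at least three times the spread of buffer wells, meaning a non-specific response in parental cells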
Starred values were filed as active, the others as inactive; i = inactive; / = no result given. Sampled rows, rich in hits. Any-hit rate of the full collection: about 3.5%.

SMILES	RGS4 pot	MrgX1 allo act	MrgX1 agonist	RGS4 block	MrgX1 antag	MrgX1 PAM conf	HEK293 Ca flux	HEK293 Ca counter	HEK293 Ca cntr2	others
CCc1ccc2c(c1)[C@H]1OCC[C@H]1[C@@H](c1cccs1)N2	i	9.5*	i	i	i	i	i	i	i
COC(=O)c1ccccc1NC(=O)C1CCN(C(=O)Cc2ccccc2)CC1	i	i	i	i	i	/	/	/	/
Cc1ccc(-c2ccc(C(=O)NCCCNC(=O)c3cnccn3)o2)cc1Cl	i	18*	i	i	i	13%*	i	i	i
Cc1ccc(-c2csc(NC(=O)c3ccccc3Cl)c2C(=O)O)cc1	i	6.6*	i	i	i	i	i	i	i
OC1(CC#CCN2CCCCC2)c2ccccc2-c2ccccc21	i	i	i	i	i	/	/	/	/
Cc1cnc(C(=O)OCC(=O)c2csc(N3CCCCC3)n2)cn1	i	i	i	i	-5.7*	/	i	i	i	MrgX1 ant reconf=i
Cc1ccc(CN2CCN(/N=C/c3ccc(Cl)c([N+](=O)[O-])c3)CC2)cc1	i	i	i	i	i	/	/	/	/
Cc1ccc(Sc2ncccc2C(=O)NCc2cc([N+](=O)[O-])ccc2O)cc1C	i	i	i	i	i	/	/	/	/
CCOc1cc(/C=C2/C(=N)N3C(=NC2=O)SN=C3S(=O)(=O)CC)ccc1OC(=O)c1ccco1	i	35*	i	i	i	24%*	i	i	i
COc1ccc(OCC(=O)Nc2ccc(Cl)cc2)cc1	i	i	i	i	-5*	/	i	i	i	MrgX1 ant reconf=i
O=C(Nc1ccccc1C(=O)O)c1cccc(NS(=O)(=O)c2ccc(Br)cc2)c1	i	11*	i	i	i	i	i	i	i
CCc1nc2ccccc2c(C(=O)NCc2ccccc2)c1C	i	7*	i	i	i	i	i	i	i
S=c1[nH]nc([C@@H]2C[C@H]2c2ccccc2)n1-c1ccccc1Cl	i	7.7*	i	i	i	i	i	i	i
Cc1coc2cc3oc(=O)c(CCC(=O)N4C[C@H]5C[C@@H](C4)c4cccc(=O)n4C5)c(C)c3cc12	i	i	i	i	i	/	/	/	/
Cc1ccccc1CN1C(=O)c2ccccc2S(=O)c2ccc(C(=O)NCCCN3CCOCC3)cc21 (stereo unspecified)	i	i	i	i	i	/	/	/	/
COCCN1CCN(Cc2nc(C3(c4ccc(C)cc4)CCCC3)no2)CC1	i	9*	i	i	i	i	i	i	i
O=C(COc1ccccc1Br)NC1CCCC1	i	7.3*	i	i	i	i	i	i	i
Cc1ccc(Nc2ncnc(N)n2)cc1C	i	i	i	i	i	/	/	/	/
CCCCN1CC[C@H]2C=CC[C@@H](C(=O)Nc3ccc(Cl)cc3Cl)[C@H]2C1=O	i	6.9*	i	i	i	i	i	i	i
Cc1c(C(N)=O)sc2ncn(CC(=O)N3CCC(C)CC3)c(=O)c12	i	i	i	i	i	/	/	/	/
COc1ccc(-c2csc3nc(-c4cccnc4)nc(Cl)c23)cc1OC	i	6.7*	i	i	i	3.9%*	i	i	i
CN1CCCC(OC(=O)c2ccccc2Br)C1 (stereo unspecified)	i	6.6*	i	i	i	i	i	i	i
COc1ccc(CC(=O)N(c2ccccc2)c2nc(C)cs2)cc1	i	11*	i	i	i	i	i	i	i
Cc1ccc(-n2nc(-c3ccco3)cc2C(=O)O)cc1	i	25*	i	i	i	5.6%*	i	i	i
CC1CCC2(CC1)NC(=O)N(CC(=O)Nc1cccc(S(=O)(=O)N3CCOCC3)c1)C2=O (stereo unspecified)	i	i	i	i	i	/	/	/	/
SMILES	RGS4 pot	MrgX1 allo act	MrgX1 agonist	RGS4 block	MrgX1 antag	MrgX1 PAM conf	HEK293 Ca flux	HEK293 Ca counter	HEK293 Ca cntr2	others
CN1CCN(c2ccc(Cl)cc2NC(=O)C2COc3ccccc3O2)CC1 (stereo unspecified)	i	6.5*	i	i	i	i	i	i	i
CCOC(=O)c1c(-c2ccsc2)csc1N	i	8.6*	i	i	i	i	i	i	i
COc1ccccc1NC(=O)c1ccc(NS(=O)(=O)c2ccc(F)c(F)c2F)cc1	i	36*	i	i	i	28%*	i	i	i
Cc1sc2ncnc(NCC(O)c3ccccc3)c2c1C (stereo unspecified)	i	i	i	i	i	/	/	/	/
CC(=O)c1cc2c(cc1NC(=O)CN1CCCCC1C)OCO2 (stereo unspecified)	i	11*	i	i	i	i	i	i	i
O=C(CCC(=O)OCc1cccc([N+](=O)[O-])c1)Nc1ccccc1Cl	i	i	i	i	i	/	/	/	/
CC12CC3CC(C)(C1)CC(C(=O)N1CCN(C(=O)C4CCCO4)CC1)(C3)C2 (stereo unspecified)	i	i	i	i	i	/	/	/	/
Cc1cccc(CNC(=O)Cn2ccc3cc(S(=O)(=O)N4CCCCCC4)ccc32)c1	i	i	i	i	i	/	/	/	/
